Rows were chosen to be rich in hits. Some 1.5% of all compounds tested hit in one or more screens of this group.
APJ antagonist: antagonists of human apelin receptor APJ, primary screen, CHO-K1 cells, beta-arrestin complementation, luminescence; hit rate 0.32% among 330,000; inhibition, % at 20 µM; P35414;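 active = inhibition above about 40% at 20 µM, limit read from the data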;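 also: cells challenged with 10 nM apelin-13 agonist together with compound; plate controls were apelin-13 plus DMSO wells for no effect and DMSO wells lacking apelin-13 for full effect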
Target sequence (P35414 whole entry, looked up): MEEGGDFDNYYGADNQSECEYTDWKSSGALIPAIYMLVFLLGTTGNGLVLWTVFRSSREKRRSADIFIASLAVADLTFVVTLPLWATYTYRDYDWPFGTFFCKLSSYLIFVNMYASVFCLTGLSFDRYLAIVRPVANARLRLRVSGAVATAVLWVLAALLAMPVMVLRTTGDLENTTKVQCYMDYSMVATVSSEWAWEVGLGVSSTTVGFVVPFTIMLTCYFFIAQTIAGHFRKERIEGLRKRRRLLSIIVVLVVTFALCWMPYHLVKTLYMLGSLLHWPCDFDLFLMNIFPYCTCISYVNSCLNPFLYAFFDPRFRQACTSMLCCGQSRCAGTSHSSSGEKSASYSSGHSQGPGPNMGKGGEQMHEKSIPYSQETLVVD
APJ agonist: agonists of human apelin receptor APJ, primary screen, CHO-K1 cells, PathHunter beta-arrestin, luminescence; activation, % at 20 µM; 0% DMSO wells, 100% apelin; hit rate 0.11% among 330,000; P35414;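 active = activation more than six SD over the plate average, tested at 20 µM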;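 also: 0% = DMSO alone and 100% = apelin-13 at 10 nM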
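Test system – PathHunter CHO-K1 APJ (AGTRL-1) beta-arrestin reporter cells · Input – 1000 cells/well · Compound – single test compound dose, 20 µM final, 1% DMSO · Times – compound stimulation 90 min at 25 °C, detection 60 min · Technique – beta-gal luminescence · Read-out basis – APJ–arrestin association signal · Control set – negative DMSO alone, positive Apelin-13 at 10 nM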
CXCR6 block: CXCR6 receptor inhibitors, primary screen, cell-based, beta-arrestin, luminescence, CHO-K1 PathHunter, 1536-well; C-X-C chemokine receptor type 6 (Homo sapiens), O00574; inhibition, % at 20 µM; hit rate 0.36% among 360,000; AID 602244, 2012; in the data active = inhibition above about 34%, passing the limit was not always enough;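 also: antagonist mode with CXCL16 agonist at 10 nM final; 0% = 10 nM CXCL16 with DMSO and 100% = unstimulated wells without agonist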
EBI2 antag: EBI2 receptor antagonists, beta-arrestin recruitment, primary screen, cell-based, luminescence, 7a,25-OHC stimulation, uHTS. G-protein coupled receptor 183 (Homo sapiens), P32249. 7a,25-OHC stimulated. inhibition, % at 5 µM. hit rate 0.81% among 360,000; in the data active = inhibition above about 38%;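 also: enzyme fragment complementation signal reports receptor beta-arrestin coupling in cells; 0% = agonist plus DMSO wells and 100% = wells without agonist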
CCR6 antag: CCR6 receptor antagonists, primary screen, cell-based, CHO-K1, luminescence, beta-arrestin, uHTS; CHO-K1 CCR6 PathHunter beta-arrestin, CCL20-stimulated; hit rate 0.49% among 340,000; inhibition, % at 20 µM; C-C chemokine receptor type 6 (Homo sapiens), P51684;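 active = compounds whose inhibition of the agonist-driven luminescence signal at 20 µM reaches about 50%, limit read from the data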;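 also: cells stimulated with CCL20 at 14 nM final; plate controls were DMSO with CCL20 for no effect and DMSO without agonist for full effect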
Target sequence (P51684 whole entry, looked up): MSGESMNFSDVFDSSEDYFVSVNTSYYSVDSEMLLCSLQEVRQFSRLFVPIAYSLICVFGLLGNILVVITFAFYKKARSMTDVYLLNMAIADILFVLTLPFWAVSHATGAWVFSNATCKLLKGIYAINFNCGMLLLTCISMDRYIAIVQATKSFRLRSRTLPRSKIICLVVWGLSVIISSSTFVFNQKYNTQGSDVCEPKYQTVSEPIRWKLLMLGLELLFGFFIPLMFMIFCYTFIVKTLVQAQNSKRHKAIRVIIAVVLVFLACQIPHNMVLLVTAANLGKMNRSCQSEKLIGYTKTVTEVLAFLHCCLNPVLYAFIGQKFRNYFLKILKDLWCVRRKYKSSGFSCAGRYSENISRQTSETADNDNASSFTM
EBI2 conf: EBI2 antagonist hit retest, beta-arrestin, confirmation, cell-based, single concentration, luminescence, 7a,25-OHC stimulation | shares compounds with EBI2 antag | hit rate 29% among 2,400 | AID 651997, 2013 | inhibition, % at 5 µM | 7a,25-OHC antagonism;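 active = inhibition of at least 50%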
EBI2 ag: EBI2 agonist activity of antagonist hits, confirmation, counter-screen for EBI2 antagonist project, cell-based, single concentration, agonist mode, luminescence; shares compounds with EBI2 antag; EBI2-expressing cells, 60 min; 0% vehicle, 100% 7α,25-dihydroxycholesterol control; activation, % at 5 µM; 2,400 tested, under 10 active;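 active = activation of at least 50%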
bGal cs: E. coli beta-galactosidase enzyme inhibition, confirmation, counter-screen for EBI2 antagonist project, biochemical, luminescence, single concentration; shares compounds with EBI2 antag; purified beta-galactosidase, luminescent Galacton Star, 15 min; inhibition, % at 5 µM; hit rate 1% among 2,400;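 active = replicate-average signal at least 3 plate SD below neutral wells, shown as high inhibition, flagging enzyme-inhibiting false positives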;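 also: 0% = DMSO wells with enzyme and 100% = wells lacking enzyme; higher means stronger loss of beta-gal luminescence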
Numbers without * were called inactive; . = no result given.

SMILES	APJ antagonist	APJ agonist	CXCR6 block	EBI2 antag	CCR6 antag	EBI2 conf	EBI2 ag	bGal cs
O=C1N=C(N2CCCCC2)S/C1=C\c1ccc(Cl)cc1	15.2	-1.4	-0.1	85.7*	13.6	54.7*	0.1	10.1
O=C(COC(=O)C1CCN(S(=O)(=O)c2cccs2)CC1)c1ccc2c(c1)OCCO2	11.6	-2.6	-9.0	1.0	9.9	.	.	.
CC(C)(C)c1nnc(N/N=C/c2ccc(Br)cc2)n(N)c1=O	-19.1	2.5	1.4	92.5*	-1.2	80.0*	-0.1	-11.7
Cc1ccc(NC(=S)Nc2ccc(C(C)C)cc2)cc1S(=O)(=O)N1CCCCCC1	-0.6	3.3	0.6	49.6*	27.0	50.9*	0.7	5.2
COc1cc(-c2nc3cc(C)ccn3c2NC2CCCCC2)ccc1-c1ccc(C(C)=O)cc1	12.6	6.9	10.4	58.6*	7.8	45.6	-1.5	-1.9
O=C(Nc1cc(S(=O)(=O)Nc2ccc(Cl)cc2)ccc1O)c1ccc(S(=O)(=O)N2CCCCCC2)cc1	-13.8	-1.6	2.6	10.5	9.0	.	.	.
CCOc1ccccc1N1CCN(C(=O)c2cc(C)oc2C)CC1	8.5	-3.8	1.4	6.9	4.1	.	.	.
ON=C1CCN(c2ncc(C(F)(F)F)cc2Cl)CC1	-12.4	-2.9	-1.2	-6.2	-4.1	.	.	.
CCN1CCN(C(=O)/C=C/c2ccc([N+](=O)[O-])cc2)CC1	-15.3	1.2	-9.5	73.9*	-5.7	37.8	1.8	3.9
CCOc1ccc(NC(=S)NC(=O)Cc2ccccc2)cc1	1.1	-1.4	6.0	-8.2	4.7	.	.	.
COc1cc(/C=C(/C#N)C(=O)Nc2ccc(C)cc2)ccc1Oc1nc(Cl)ncc1F	-24.2	6.6	-4.2	49.1*	14.8	46.2	-0.8	-13.4
COc1ccc([C@@H]2C[C@H]3[C@@H](CN2S(=O)(=O)c2ccccc2)C(=O)C[C@@H](c2cccc(Cl)c2)N3S(=O)(=O)c2ccc(C)cc2)cc1	.	.	1.9	0.2	.	.	.	.
CCOc1ccc2[nH]c(=O)c(CN(Cc3ccco3)Cc3nnnn3Cc3ccccc3)cc2c1	18.8	-3.5	0.6	-4.9	20.1	.	.	.
O=S1(=O)C=C[C@H](COCc2ccccc2)N1	.	.	0.2	-14.6	.	.	.	.
COc1ccccc1NC(=O)CCCCCN1C(=O)c2cccc([N+](=O)[O-])c2C1=O	-3.5	-1.5	1.7	3.2	-4.9	.	.	.
COc1ccc(S(=O)(=O)N2CCC(C(=O)NCCc3c[nH]c4ccccc34)CC2)cc1	1.2	-1.3	-5.9	45.2*	1.3	18.4	-0.2	9.1
O=C(OCC(=O)N1CCCc2ccccc21)c1cnc(Cl)c(Cl)c1	-14.6	1.9	9.9	42.9*	20.6	39.3	-0.2	5.2
Cc1ccc2cc3cc(C(=O)N4CCN(Cc5ccccc5)CC4)sc3nc2c1	-3.8	-2.7	4.8	80.4*	-0.3	53.2*	0.0	-16.6
CC(CC(=O)N1CCN(S(=O)(=O)c2ccc([N+](=O)[O-])cc2)CC1)c1ccccc1 (stereo unspecified)	-86.0	0.6	-16.4	-7.3	5.2	.	.	.
COc1ccc(C(=O)N2CCOC2CNC(=O)C(=O)NCCc2ccccc2OC)cc1 (stereo unspecified)	-6.4	-0.6	10.8	-2.5	6.2	.	.	.
CCN1CCN(c2oc(-c3ccccc3C)nc2S(=O)(=O)c2ccccc2)CC1	27.0	15.9	10.4	-12.8	18.9	.	.	.
O=C(/C=C/c1ccc([N+](=O)[O-])cc1)N1CCN(S(=O)(=O)c2ccccc2)CC1	-6.2	4.0	-11.8	90.4*	-8.5	61.5*	-0.7	-12.8
CC(=O)Nc1ccc(Nc2cc(C)nc3c(-c4ccc(Cl)cc4)cnn23)cc1	3.9	-1.9	-10.8	53.4*	-10.9	42.1	-0.1	-13.6
COc1ccc(OCc2nnc(SCC(=O)N3c4ccccc4Sc4ccc(Cl)cc43)o2)cc1	4.1	0.2	-1.4	66.4*	3.9	54.1*	0.8	-1.0
CCOC(=O)C1CCCN(C2=NC(=O)/C(=C/c3ccc(OC)cc3)S2)C1 (stereo unspecified)	-2.1	-3.0	3.6	61.1*	7.7	37.9	0.7	-2.2
SMILES	APJ antagonist	APJ agonist	CXCR6 block	EBI2 antag	CCR6 antag	EBI2 conf	EBI2 ag	bGal cs
O=C(NC1CC(=O)N(c2ccc(Cl)cc2)C1)N1CCN(C(=O)c2ccco2)CC1 (stereo unspecified)	-6.7	-1.8	-1.2	66.4*	2.9	48.5	-0.6	5.3
COCCNc1nc(-c2ccc(OC)cc2C)c2sc(-c3ccccc3)cc2n1	.	.	5.5	41.8*	.	18.8	-0.9	-13.2
COc1cccc(N2CCN(C(=O)c3cc4cc(Cl)ccc4[nH]3)CC2)c1	-4.2	0.4	-3.8	51.5*	4.5	40.7	1.2	5.6
Oc1ccc(/C=N/Nc2ccnc3cc(Cl)ccc23)c(O)c1O	-53.9	6.8	2.1	-7.1	39.4	.	.	.
O=C1C=C(O)c2c(O)cccc2C1=O	-80.8	-4.2	.	.	.	.	.	.
C/C(=N/NC(=O)CNc1ccc(C)cc1)c1ccc(Cl)cc1	7.6	0.3	-11.4	18.1	-8.0	.	.	.
CCOc1cc2[nH]c(=S)n(CCCN(CC)CC)c(=O)c2cc1OCC	3.4	3.0	1.8	4.1	10.6	.	.	.
O=C(/C=C/c1ccc(Br)cc1)NCc1cccs1	-18.7	1.1	-1.3	64.8*	12.7	48.1	0.2	4.3
COC(=O)c1ccc(Cn2nc(-c3cc(C)ccc3C)ccc2=O)cc1	-3.1	1.5	1.5	2.3	15.9	.	.	.
CSc1ccc(/C=N/NC(=O)CN2CCN(Cc3ccc(C)cc3)CC2)cc1	11.7	-2.2	-8.1	44.8*	6.7	36.1	1.4	6.3
Cc1cc(C)c(C#N)c(SCc2[nH]nc3c2C(c2ccc(F)cc2)C(C#N)=C(N)O3)n1 (stereo unspecified)	14.1	0.2	-3.4	83.5*	2.1	56.5*	1.2	8.0
COc1ccc(OCCN2CCN(S(=O)(=O)c3ccccc3C#N)CC2)cc1	1.5	8.7	-4.7	35.1	6.0	.	.	.
CCN(CCO)c1ncnc2onc(-c3ccc(F)cc3)c12	12.8	-0.8	5.0	-10.8	0.0	.	.	.
Cc1ccc(OCc2nnc(SCC(=O)N3c4ccccc4Sc4ccc(Cl)cc43)o2)cc1	-33.4	1.9	-16.8	34.7	4.6	.	.	.
C(=C\c1ccccc1)/CN1CCN(C(c2ccccc2)c2nnnn2-c2ccc3c(c2)OCCO3)CC1 (stereo unspecified)	.	.	17.2	51.1*	.	37.5	0.3	6.7
Cc1nc(CS(=O)(=O)c2ccccc2)cc(Sc2ccc(Cl)cc2)n1	-3.8	-0.9	-0.9	45.9*	26.2	28.7	-1.3	-10.9
COc1ccc(CCN2C(=O)C(Oc3ccccc3)C2c2ccc3c(c2)OCO3)cc1 (stereo unspecified)	3.4	2.4	-6.3	42.0*	4.3	37.3	2.3	-2.9
O=C(CN1C(=O)c2ccccc2C1=O)NCC(=O)OCC(=O)c1ccc(Br)cc1	28.4	-5.0	2.9	-2.5	0.0	.	.	.

Screens as filed in PubChem BioAssay.
